Rin1-Abl PPI inh: blocks binding of human Rin1 to Abl; AID 588664; TR-FRET Rin1/Abl binding, biochemical; P00519+Q13671; inhibition, % at 7.35 µM; actives 0.4% (n = 360,000); in the data active = inhibition above about 5%, passing the limit was not always enough
UBC13 inh: human UBC13 polyubiquitination inhibition; P61088; UBC13 polyubiquitin chain formation, TR-FRET; inhibition, % at 20 µM; actives 0.47% (n = 330,000); AID 485273; in the data active = inhibition above about 45%, passing the limit was not always enough
Target sequence (P61088 whole entry, looked up): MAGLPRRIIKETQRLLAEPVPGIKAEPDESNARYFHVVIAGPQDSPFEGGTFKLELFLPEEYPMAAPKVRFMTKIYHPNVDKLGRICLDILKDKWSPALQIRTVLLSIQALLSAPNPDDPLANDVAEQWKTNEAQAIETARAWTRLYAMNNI
Apaf-1 inh: blocks human Apaf-1 apoptosome activity; O14727; reconstituted apoptosome caspase-3 activity, DEVD-Rh110 fluorescence; inhibition, % at 20 µM; actives 0.71% (n = 330,000); AID 489030; active = inhibition of at least 40% at 20 µM;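 also: plate controls were DMSO wells for no effect and DEVD-CHO caspase inhibitor wells for full effect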
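Material: reconstituted apoptosome with Apaf-1, cytochrome c, caspase-9, procaspase-3, dATP. Technique: Rh110 fluorescence intensity. Buffer or medium: pH 7.5 Hepes buffer with CHAPS, BSA, DTT. Times: 30 min plus 50 min, RT.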
PAD4 FP inh: PAD4 (human) enzyme inhibition. recombinant PAD4, RCA probe fluorescence polarization. inhibition, % at 6.36 µM. actives 0.41% (n = 330,000);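 active = percent inhibition above a cutoff equal to the mean of all tested compounds plus 3 SD, cut at about 15% in these data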;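 also: 0% = PAD4 with RCA probe and DMSO and 100% = probe without PAD4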
UBC9 SUMO inh: SUMOylation inhibition | P63279 | actives 0.36% (n = 290,000) | HTRF SUMOylation assay, SAE1/SAE2 + UBC9, in vitro | inhibition, % at 35 µM | AID 2006; in the data active = inhibition above about 50%, passing the limit was not always enough
Target sequence (P63279 whole entry, looked up): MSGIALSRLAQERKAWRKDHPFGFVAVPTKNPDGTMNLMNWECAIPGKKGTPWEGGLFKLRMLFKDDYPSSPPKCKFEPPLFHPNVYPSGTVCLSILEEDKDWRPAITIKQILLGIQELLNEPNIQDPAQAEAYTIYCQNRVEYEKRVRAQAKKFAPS
GSTO1 inh: blocks human GSTO1 in RBBP9 counter-screen; recombinant GSTO1, activity-based probe fluorescence polarization; inhibition, % at 5.96 µM; AID 1974; actives 1.1% (n = 300,000);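 active = inhibition above the campaign mean inhibition plus 3 SD, cut at about 35% in these data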;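 also: 0% = GSTO1-1 with DMSO and 100% = wells lacking GSTO1-1 enzyme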
Target sequence (P78417 whole entry, looked up): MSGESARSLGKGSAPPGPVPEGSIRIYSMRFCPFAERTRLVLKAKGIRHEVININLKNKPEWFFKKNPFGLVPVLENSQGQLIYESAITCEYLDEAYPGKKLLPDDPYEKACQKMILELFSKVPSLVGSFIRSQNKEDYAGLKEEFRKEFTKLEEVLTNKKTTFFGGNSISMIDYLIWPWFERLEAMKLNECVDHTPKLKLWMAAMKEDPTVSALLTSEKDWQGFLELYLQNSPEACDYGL
Apaf-1 inh conf: Apaf-1 inhibition, single-dose confirmed; reconstituted apoptosome, caspase-3 DEVD-Rh110 fluorescence; shares compounds with Apaf-1 inh; inhibition, % at 20 µM; AID 504614; actives 25% (n = 1,800);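 active = mean inhibition of at least 40% at 20 µM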;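 also: plate controls were DMSO wells for no effect and DEVD-CHO caspase inhibitor control wells for full effect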
Rh110 quench: Rh110 signal interference in Apaf-1 inhibitor counter-screen | AID 504615 | shares compounds with Apaf-1 inh | 1,800 tested, under 10 active | Rh110 fluorescence interference, quenched caspase reaction | activation (fluorescence interference), % at 20 µM;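 active = signal rise of 40% or more at 20 µM, treated as a fluorescence artifact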
Fluor interf inh: counter-screen for Apaf-1 inhibitors: fluorescence interference, dose response. fluorescence interference counterscreen, Apaf-1 assay format. IC50, µM. shares compounds with Apaf-1 inh. 460 tested, under 10 active; call rule not given here
* hit, by the source's call; ? = inconclusive; nt = no result shown. Hits are enriched below; roughly 2.2% of the tested compounds scored in any of these assays.

SMILES	Rin1-Abl PPI inh	UBC13 inh	Apaf-1 inh	PAD4 FP inh	UBC9 SUMO inh	GSTO1 inh	Apaf-1 inh conf	Rh110 quench	others
O=C(CCSc1nc(-c2ccc3c(c2)OCO3)cc(C(F)(F)F)n1)NCc1ccccc1	-0.8	?	26.1	2.8	20.4	-13.3	nt	nt
O=C(c1ccc(-c2ccccc2Cl)o1)N1CCCC(C(F)(F)F)C1 (configuration not stated)	-2.2	15.7	41.4*	-0.7	nt	nt	27.2	3.1
Cc1ccc(Cl)cc1N1CCN(C(=O)CNC(=O)c2ccc(Br)o2)CC1	2.3	7.7	25.7	-1.6	nt	nt	nt	nt
CCOC(=O)N1CCN(S(=O)(=O)c2ccc(C(=O)N(CCCN(C)C)c3nc4ccc(CC)cc4s3)cc2)CC1	3.7	16.3	54.8*	2.9	2.7	8.2	7.4	3.1
CN(C)c1ccc(CNC(=O)C2Cc3c(-c4ccccc4Oc4ccccc4)ccnc3O2)cc1 (configuration not stated)	-1.8	nt	nt	nt	nt	nt	nt	nt
Cc1noc(C)c1COc1ccccc1C(=O)N1CCN(c2cccc(Cl)c2)CC1	-0.4	14.9	51.8*	-0.7	nt	nt	34.7	8.4
N#Cc1c(N2CCCCC2)nc(N)c2c(N)nc3c(c12)CC(c1ccccc1)O3 (configuration not stated)	-1.7	10.1	42.2*	-3.8	14.4	8.6	12.2	3.4
COC(=O)CCC(=O)OC1(C)C(=O)C=C2C=C(C3CC3)N(C3CCCC3)C=C2C1=O (configuration not stated)	1.9	-78.4	67.5*	-5.3	3.3	26.4	38.3	7.8
CCn1c(=O)c(-c2cc(=O)[nH][nH]2)c(O)c2ccccc21	1.0	3.0	2.9	7.6	-2.9	14.5	nt	nt
Cc1nc2nc(C)c(NS(=O)(=O)c3ccc(Cl)cc3)c(=O)n2[nH]1	-0.7	5.5	5.3	-5.9	-1.8	-6.9	nt	nt
CN1CCN(c2ccc(NC(=O)c3ccc(-c4ccc(Cl)cc4)o3)cc2)CC1	-0.7	20.2	64.9*	1.1	18.3	10.1	34.3	19.6
NC1(C#Cc2ccc3c(=O)c4ccccc4sc3c2)CCCCC1	0.5	37.4	60.1*	-1.9	nt	nt	22.9	0.6
O=C(CN1C(=O)/C(=C2/SC(=S)N(CCS(=O)(=O)O)C2=O)c2ccccc21)Nc1cccc(C(F)(F)F)c1	3.0	-30.3	12.1	0.1	nt	nt	nt	nt
CN(C(=O)COC(=O)c1cccs1)c1ccccc1	-2.1	nt	nt	nt	nt	nt	nt	nt
CCCCC(=O)NC(c1ccc(Cl)cc1Cl)c1ccc2cccnc2c1O (configuration not stated)	0.1	-15.4	1.2	nt	-46.4	nt	nt	nt
Nc1ccc2nn(-c3ccccc3)nc2c1	-2.1	-14.6	93.2*	nt	66.1*	nt	31.5	14.2
Cc1ccc(NC(=O)[C@H](C)NC(=O)C2CCN(C(=O)[C@@H](NC(=O)OC(C)(C)C)C(C)C)CC2)cc1	0.0	-3.3	6.7	1.1	23.3	8.0	nt	nt
CCCS(=O)(=O)NC(=O)C1(C)CCCN(C(=O)/C=C/c2ccccc2)C1 (configuration not stated)	-1.0	nt	nt	nt	nt	nt	nt	nt
COC(CNC(=O)c1ccc2c3c(onc13)-c1ccccc1C2=O)OC	-13.5	-229.1	72.7*	-9.9	9.1	34.2	56.8*	9.8	Fluor interf inh=>100
S=C(NCc1ccc2c(c1)OCO2)Nc1ccc2nsnc2c1	-0.8	-4.3	61.6*	-12.7	86.7	9.7	7.6	2.1
COc1ccccc1NC(=O)c1nc[nH]c1C(=O)Nc1ccccc1OC	-0.7	1.6	94.5*	2.7	12.1	5.9	0.3	0.9
COC(=O)CCC(=O)OC1(C)C(=O)C=C2C=C(C3CC3)N(CC3CC3)C=C2C1=O (configuration not stated)	1.3	-56.9	56.8*	0.2	3.2	33.0	36.6	2.6
O=C(/C=C/c1ccc(-c2ccccc2[N+](=O)[O-])o1)c1ccco1	0.9	-32.4	42.8*	-6.8	28.6	28.6	19.2	-1.7
Cc1ccc(C)c(S(=O)(=O)N2CCN(C(=O)CCNS(=O)(=O)c3ccccc3)CC2)c1	2.1	1.5	9.4	-2.6	-6.8	-8.7	nt	nt
CCOCCC(=O)Nc1ccc2c(c1)c(=O)n(C)n2-c1ccccc1F	-0.8	nt	nt	nt	nt	nt	nt	nt
SMILES	Rin1-Abl PPI inh	UBC13 inh	Apaf-1 inh	PAD4 FP inh	UBC9 SUMO inh	GSTO1 inh	Apaf-1 inh conf	Rh110 quench	others
CC(C)(C)NC(=O)C(c1ccc(O)cc1)N(C(=O)CCC(=O)Nc1ccccn1)c1ccc(F)cc1 (configuration not stated)	0.3	8.4	-2.1	-1.4	6.1	1.1	nt	nt
Cc1cc(C)nc(SCc2nnc(SCC(=O)Nc3nc(-c4ccccc4)cs3)n2C)n1	-0.2	2.3	19.5	2.1	-5.5	18.7	nt	nt
Cc1cc(NC2=CC(=O)C(=O)c3ccccc32)no1	-0.8	nt	nt	nt	nt	nt	nt	nt
CC1CCCN(CCCNC(=O)C2CC(=O)N(CCc3ccccc3)C2)C1 (configuration not stated)	1.2	-1.9	11.7	0.3	nt	3.5	nt	nt
CCN(CC(=O)Nc1c(F)cccc1F)C(=O)/C=C/c1ccc2c(c1)OCO2	-0.1	-8.3	5.2	-1.6	nt	-3.5	nt	nt
COCc1cc(CN2CCCC(C(=O)Nc3cccc(-n4cnnn4)c3)C2)ccc1OC (configuration not stated)	-1.6	2.5	5.7	-4.6	2.8	3.2	nt	nt
CCCCCCCCCn1c2c(c(=N)c3c1CCC3)CCCC2	0.6	41.3	51.1*	nt	2.8	nt	19.6	9.2
O=C(Nc1cc2c3c(c1)CC(=O)N3CCC2)c1ccc(Br)o1	0.7	-3.9	3.5	-6.7	nt	11.7	nt	nt
CCOC(=O)C(C)(C)N(Cc1cccc(C)c1)S(=O)(=O)c1cccc([N+](=O)[O-])c1	1.6	-8.8	10.9	-0.5	-17.0	2.8	nt	nt
Cn1c(N)c(S(=O)(=O)N2CCN(C(=O)c3ccco3)CC2)c(=O)n(C)c1=O	0.3	4.7	-21.6	-3.4	22.1	6.5	nt	nt
O=C(NC(=S)Nc1ccc(CN2CCCCC2)cc1)c1cccc(OCc2ccccc2)c1	-4.0	20.1	42.6*	0.6	-16.8	-6.8	17.1	17.3
CC1(C)OC(C)(C)/C(=C/Nc2ccc(O)cc2)C1=O	2.6	-6.0	48.1*	-0.5	24.6	25.2	13.6	-2.5
N#Cc1ccsc1NC(=O)c1ccc(Cl)c([N+](=O)[O-])c1	2.4	-16.1	47.9*	-7.9	1.6	11.7	6.3	-3.5
C=CCn1c(SCCOc2ccccc2)nnc1C(C)NC(=O)c1ccccc1 (configuration not stated)	1.2	7.2	-8.0	-1.1	6.4	-0.4	nt	nt
O=C(C(Cc1ccccc1)N1C(=O)c2ccccc2C1=O)N1c2ccccc2CCc2ccccc21 (configuration not stated)	0.2	-13.1	40.2*	0.8	-13.2	-1.3	12.6	0.6
COCCn1c(SCC(=O)NNC(=O)c2cc(Cl)ccc2OC)nnc1-c1ccncc1	2.7	35.1	48.7*	-0.3	nt	nt	36.5	11.4
